ChEMBL document CHEMBL2040758, “Synthesis and antitumor activity of novel quinazoline derivatives containing thiosemicarbazide moiety” (Eur J Med Chem, 2012)

What was measured:
Assay type in all cases: functional, cell-based
KB = assay: Cytotoxicity against human KB cells after 72 hrs by MTT assay
Method in brief: (§1)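 Log-phase cells: KB, CNE2, MGC-803 and GLC-82 grown in RPMI 1640 + 10% fetal calf serum; MCF-7 in DMEM + 10% fetal calf serum. Seeded at 1.5×10⁴ cells/mL (KB), 2.0×10⁴ (CNE2, MGC-803, GLC-82) or 2.5×10⁴ (MCF-7), 37 °C, 5% CO₂, 24 h. Compound exposure 72 h, 37 °C. MTT (5 mg/mL saline stock) 3 h. A570, reference 655 nm. IC₅₀ versus untreated control, ≥3 experiments.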

[1] = Cytotoxicity against human CNE2 cells after 72 hrs by MTT assay; conditions: CNE-2, 72 h; method in brief: as §1
MGC-803 = assay: Cytotoxicity against human MGC803 cells after 72 hrs by MTT assay; conditions: MGC-803, 72 h; method in brief: as §1
MCF7 = assay: Cytotoxicity against human MCF7 cells after 72 hrs by MTT assay; conditions: MCF7, 72 h; method in brief: as §1
[2] = Cytotoxicity against human GLC82 cells after 72 hrs by MTT assay; conditions: GLC82, 72 h; method in brief: as §1

SMILES	IC50 (KB) [µM]	IC50 [1] [µM]	IC50 (MGC-803) [µM]	IC50 (MCF7) [µM]	IC50 [2] [µM]
Cc1ccccc1C(=O)NC(=S)NNc1ncnc2ccccc12	2.77	5.46	4.24	16.5	13.2
COc1cc2ncnc(NNC(=S)NC(=O)c3ccccc3C)c2cc1OC	11.4	10.5	11.1	19.3	21.5
O=C(NC(=S)NNc1ncnc2ccccc12)c1ccccc1F	2.51	4.61	5.01	5.02	6.46
O=C(NC(=S)NNc1ncnc2ccccc12)c1ccccc1	2.33	1.49	6.99	5.96	8.37
O=C(NC(=S)NNc1ncnc2ccccc12)c1ccc(Cl)cc1	3.94	1.53	1.86	5.96	6.68
COc1cc2ncnc(NNC(=S)NC(=O)c3ccccc3)c2cc1OC	3.77	8.18	3.05	6.99	6.55
COc1ccccc1C(=O)NC(=S)NNc1ncnc2ccccc12	> 50	15.7	14.3	8.7	9.5
COc1cc2ncnc(NNC(=S)NC(=O)c3ccc(F)cc3)c2cc1OC	4.53	16.1	8.3	25.8	15.3
COc1cc2ncnc(NNC(=S)NC(=O)c3cccc(Cl)c3)c2cc1OC	4.83	7.46	4.06	11.5	8.37
O=C(NC(=S)NNc1ncnc2ccccc12)c1ccc(C(F)(F)F)cc1	7.92	22.5	10.6	8.05	12.2
COc1cc2ncnc(NNC(=S)NC(=O)c3ccc(C(F)(F)F)cc3)c2cc1OC	8.84	16.5	9.28	16.8	16.5
COc1cc2ncnc(NNC(=S)NC(=O)c3ccc(Cl)cc3)c2cc1OC	4.59	7.53	3.71	8.94	9.62
O=C(NC(=S)NNc1ncnc2ccccc12)c1cccc(Cl)c1	4.74	2.92	4.54	3.54	3.24
O=c1[nH]cc(F)c(=O)[nH]1 [FLUOROURACIL]	8.28	15.1	18.5	14.2	17.4
COc1cc2ncnc(NNC(=S)NC(=O)c3ccccc3OC)c2cc1OC	3.85	8.41	1.59	8.8	16
COc1cc2ncnc(NNC(=S)NC(=O)c3ccc(C)cc3)c2cc1OC	24.2	33.3	19.7	22.3	29.9
Cc1ccc(C(=O)NC(=S)NNc2ncnc3ccccc23)cc1	10.1	17.2	3.76	7.82	11.2
O=C(NC(=S)NNc1ncnc2ccccc12)c1ccc(F)cc1	1.87	2.84	3.6	4.59	6.07
COc1cc2ncnc(NNC(=S)NC(=O)c3ccccc3Cl)c2cc1OC	3.56	9.67	6.44	23.1	10
COc1cc2ncnc(NNC(=S)NC(=O)c3ccccc3F)c2cc1OC	4.07	12.7	2.39	8.5	8.64
O=C(NC(=S)NNc1ncnc2ccccc12)c1ccccc1Cl	7.71	6.09	9.14	10.5	10.8
